A1 inh – inhibitors of the anti-apoptotic protein A1, read as caspase activation; MEF A1-2A-BIM cells, Caspase-Glo 3/7 luminescence, 3 h; percent of clofoctol response, vehicle zero; caspase activation, % (concentration not given with the values); 330,000 tested, 0.066% active; AID 2462;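 active = over half of replicate activation scores above 10%, or exactly half above 10 with the replicate mean above 10; inconclusive = replicate mean below 10 yet half the replicates above 10; inactive = over half of replicates below 10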
MC4R antag cAMP – antagonists of human melanocortin 4 receptor (MC4R); inhibition, % at 6.5 µM; P32245; 360,000 tested, 0.48% active; MC4R-expressing cells, MTII-stimulated cAMP, LANCE TR-FRET; AID 540295;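 active = inhibition above its plate's cutoff, the mean of tested wells on that plate plus 3 SD, cut at about 29% in these data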;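 also: 0% = Melanotan II alone and 100% = Melanotan II plus saturating MCL0020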
Target sequence (P32245 whole entry, looked up): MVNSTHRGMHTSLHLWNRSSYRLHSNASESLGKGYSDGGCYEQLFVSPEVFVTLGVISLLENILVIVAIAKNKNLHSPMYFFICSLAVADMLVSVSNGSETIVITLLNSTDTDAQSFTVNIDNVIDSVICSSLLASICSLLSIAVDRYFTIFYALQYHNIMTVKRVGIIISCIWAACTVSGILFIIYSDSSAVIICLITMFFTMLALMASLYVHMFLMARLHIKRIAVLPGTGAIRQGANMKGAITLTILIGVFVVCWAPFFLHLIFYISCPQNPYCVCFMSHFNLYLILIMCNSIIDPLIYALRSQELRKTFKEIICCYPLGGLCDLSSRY
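System: U2OS-MC4R stable cell line; Technique: Eu-cAMP/anti-cAMP TR-FRET, emission 671 nm; Repeats: single well per compound; Also added: Melanotan II; Dosing: one concentration, 6.5 µM nominal; Schedule: 30-min compound, 1-h challenge, 1-h detection, room temperature.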
sPLA2-III inh – Inhibits HGIII-sPLA2 liposome hydrolysis, primary screen; inhibition, % at 12.2 µM; 370,000 tested, 0.56% active; Q9NZ20; QFRET BODIPY PC-A2 liposome hydrolysis, fluorescence;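 active = inhibition above mean plus 3 SD of compounds lying within the high and low control bounds, cut at about 19% in these data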;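 also: 0% = median of test compound wells and 100% = no enzyme DMSO wells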
MC4R ag barr – agonists of human melanocortin 4 receptor (MC4R) beta-arrestin | activation, % at 8.9 µM | 360,000 tested, 0.98% active | U2OS MC4R beta-arrestin complementation, luminescence; percent of melanotan II response, DMSO zero | AID 540308 | P32245;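 active = activation above a per-plate cutoff, the mean activation of sample wells on that plate plus 3 SD, cut at about 8% in these data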
NTR1 agonist – agonists of human neurotensin receptor NTR1; P30989; NTR1-U2OS beta-arrestin-GFP spot imaging, agonist mode; activation, % at 20 µM; 330,000 tested, 0.17% active; AID 493036;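 active = activation at or above 40% of the spot to cytoplasm intensity ratio, with at least 20 cells analyzed; inconclusive = wells under 20 cells, flagged as cytotoxic or low count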;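 also: 0% = DMSO without peptide and 100% = 100 nM NTR1 peptide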
Exocytosis inh – lytic granule exocytosis inhibition; TALL-104 LAMP-1 surface exposure, flow cytometry; cells stimulated with thapsigargin and PMA; AID 651702; 360,000 tested, 0.66% active; inhibition, % at 10 µM;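 active = inhibition above about 55%, limit read from the data; inconclusive = no clear call, values can overlap the other calls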
Active calls of the source: *; ? = inconclusive; . = no result given. An excerpt weighted towards active compounds, which were near 2.5% of everything screened.

SMILES	A1 inh	MC4R antag cAMP	sPLA2-III inh	MC4R ag barr	NTR1 agonist	Exocytosis inh
Cc1ccc2c(c1)-c1c(ssc1=S)C(C)(C)N2C(=O)CSC1=NCCS1	1	9	11	-1	10	-2
Cc1ccc(NC(=O)COC(=O)CCC(=O)c2cccs2)c(Br)c1	.	9	-14	-1	-1	75*
COc1cc(CNc2cccc3c2S(=O)(=O)N([C@H](C)c2ccccc2)C[C@@H](COCc2ccccc2)O3)cc(OC)c1OC	.	.	-4	.	.	.
O=C(CSc1nc2c(c(C(F)(F)F)n1)CCc1ccccc1-2)NCc1ccco1	-1	10	0	-1	5	-2
CCN(CC)c1ccc(/C=N/NC(=O)CNC(=O)c2ccc3c(c2)OCCO3)cc1	0	2	0	0	0	74*
O=[N+]([O-])c1ccc(S(=O)(=O)c2cccc(C(F)(F)F)c2)nc1	0	12	.	-3	12	60*
CC1=C(c2ccccc2)CCC1=O	0	0	3	-1	-2	80*
C=CCN(CC#Cc1ccccc1)CC1CC1	.	.	4	.	.	.
Cc1cc(C)nc(SCC(=O)Nc2ncc(Cc3cccc(Cl)c3Cl)s2)n1	2	-7	-1	8.8*	2	-3
Cc1nnsc1C(=O)N1CCCC1(C)C(=O)O (stereo not given)	.	-8	1	0	.	-1
CCCNC(=S)N1CCC(C(=O)c2ccc(Cl)cc2)CC1	-1	5	17	-3	0	-1
CCOc1ccc(-n2c(SCC(=O)Nc3ccc(S(=O)(=O)Nc4nccs4)cc3)nnc2-c2ccccc2)cc1	.	.	-37	.	.	.
Fc1ccc(C2CC(c3ccco3)=NN2c2ccccc2)cc1 (stereo not given)	-1	2	2	4	1	12
CCN1C(c2ccccc2)=C(c2ccccc2)S/C1=C\C=C1/SC(=S)N(C)C1=O	-1	11	12	0	-1	9
Cc1ccc2c(C(=O)CN3CC(C)CC(C)C3)c(C)[nH]c2c1 (stereo not given)	1	14	2	1	0	4
CCOc1ccc(NC(=O)Cc2ccccc2)cc1	-6	1	15	-1	1	3
CCN1/C(=C/c2ccc3ccccc3[n+]2CC)C=Cc2ccccc21	-2	-51	33*	-6	3	40
COc1ccc(CCNC(=O)COc2ccc([N+](=O)[O-])cc2)cc1	0	4	0	-1	1	-2
O=C1c2ccccc2CC1Sc1nnc(-c2ccncc2)o1 (stereo not given)	1	11	-25	-2	-1	1
O=C(c1ccncc1)N1N=C(c2ccc(Br)cc2)CC1c1ccccc1O (stereo not given)	1	12	-35	-1	7	28
COc1ccc(OCCNc2cc(Cl)ccc2[N+](=O)[O-])cc1	0	13	12	10*	0	1
Cc1ccc(Cn2ccsc2=NC(=O)CCl)cc1	1	9	4	15*	0	-2
CCn1nc(NC(=O)Cc2ccc(OC)cc2)c2cc3cccc(C)c3nc21	1	10	-1	9.3*	6	-4
CCN(CC)C(=O)CNc1nnnn1-c1ccccc1	.	.	4	.	.	.
O=C(NCc1cccnc1)/C(=C/c1ccc(-c2cccc(Cl)c2)o1)S(=O)(=O)c1ccccc1	1	1	-1	1	42*	7
SMILES	A1 inh	MC4R antag cAMP	sPLA2-III inh	MC4R ag barr	NTR1 agonist	Exocytosis inh
COc1ccc(/C=N/Nc2cc(N3CCCC3)nc(N3CCCC3)n2)cc1	0	-1	8	1	33	72*
O=C(/C=C/c1cccc(Cl)c1)c1ccc([N+](=O)[O-])o1	3	34*	3	-4	-1	-4
Nc1nonc1C(=O)NCCN=Cc1cc(Cc2ccccc2)cc(Br)c1O	-1	5	.	9.2*	31	13
Cc1ccc2oc(-c3cccc(NC(=O)Cc4cccs4)c3)nc2c1	-4	5	1	13*	23	-5
Cc1c(C(=O)N2CCN(c3ccc([N+](=O)[O-])cc3)CC2)oc2ccccc12	-1	-4	5	0	0	0
COC(=O)C1CCN(C(=O)COC(=O)[C@@H]2CC(O)CN2S(=O)(=O)c2ccc3c(c2)OCCO3)CC1 (stereo not given in full)	0	6	3	-2	-1	1
O=C(CCN1C(=O)c2ccccc2S1(=O)=O)Nc1ccccc1	0	-5	0	-2	-2	-3
COc1cc(C2CC(c3cccs3)=NN2C(=O)CCl)ccc1OC(F)F (stereo not given)	?	26	-10	22*	27	-2
COc1ccc(OC)c(C(=O)Cn2nnc(-c3ccc(N4CCOCC4)cc3)n2)c1	-1	14	-34	9.3*	0	4
C=CCNCC(=O)N1N=C(c2ccc3ccccc3c2)CC1c1ccc(OC)cc1 (stereo not given)	1	-4	-17	8.9*	19	37
C[C@H](CO)N1C[C@H](C)[C@@H](CN(C)C)Oc2c(NC(=O)CCC(F)(F)F)cccc2C1=O	0	2	7	-1	6	-1
CCOC(=O)c1[nH]c2ccc(Cl)cc2c1NC(=O)c1nonc1C	1	4	-2	8.9*	0	-1
CN(c1ccccc1)c1nc(N)c([N+](=O)[O-])c(Nc2ccccc2F)n1	-1	11	-3	-3	32	76*
COCCCN1CCC2(CCC(c3ccccc3)CC2)C1=O (stereo not given)	.	.	0	.	.	.
COc1ccc2cc1Oc1ccc(cc1)CC1c3c(cc(OC)c4c3Oc3cc5c(cc3O4)CCNC5C2)CCN1C (stereo not given)	0	6	.	45*	25	18
COC(=O)C1CN(Cc2cn(CCC3OCCO3)nn2)CCS(=O)(=O)N1Cc1ccccc1 (stereo not given)	.	.	5	.	.	.
CCn1nc(C)c(Br)c1C(=O)Sc1ccccc1Cl	2	-16	6	-3	2	69*
CCN1CCN(C(=O)CCCCCn2c(=O)[nH]c3cc(C(=O)OC)ccc3c2=O)CC1	0	-3	2	-2	-1	0
CCN(CC)CCN(C(=O)c1cc2c(ccc3ccccc32)oc1=O)c1nc2cc3c(cc2s1)OCCO3	7.2*	1	3	4	4	16
Cc1ccnc(NC(=S)N2CCC(Nc3cccc(C(F)(F)F)c3)CC2)c1	.	.	4	.	.	.
CCN1/C(=N\N)c2cccc3cccc1c23	0	8	-1	0	7	95*
CCc1csc(N2[C@H](CN(CCOC)S(=O)(=O)c3ccccc3[N+](=O)[O-])[C@H](c3ccccc3)[C@@H]2CO)n1	.	.	1	.	.	.
Cn1cc(C(=O)C(=O)NCCc2ccccc2)c2ccccc21	0	3	1	-2	0	-3
COC(=O)c1cc(C2(c3c[nH]c4ccccc34)CCN(C(=O)OC(C)(C)C)CC2)n2ccccc12	.	.	-25	.	.	.
Cc1ccccc1Oc1cc(-n2ncc(Cl)c(Cl)c2=O)ncn1	-1	51*	21*	-4	.	14

Screening results (PubChem BioAssay)
